Experiments:
[1] = tested on: lung adenocarcinoma H1650; test: MTT assay, H1650; type: cell-based; settings: Homo sapiens, NCI-H1650, 24 h, read-out: IC50 ± S.D. H1650
How it was run: (§1)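 Cell lines from ATCC were seeded at 10^4 cells per well in 100 μL medium. They were exposed to the test compound for 24 h at 37 °C under 5% CO2. Then 10 μL MTT (5.0 mg mL−1) was added for 4 h at 37 °C. Cells were lysed in isopropanol/conc. HCl/Triton X100 for 10 min at room temperature with shaking. Formazan was read at 570 nm, in triplicate.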

[2] = tested on: human promyelocytic leukemia HL-60; test: MTT assay, HL-60; type: cell-based; settings: read-out: IC50 ± S.D. HL-60, 24 h, mean of 3 independent experiments
How it was run: as §1

[3] = tested on: human colon adenocarcinoma HT-29; test: MTT assay, HT-29; type: cell-based; settings: read-out: IC50 ± S.D. HT-29, 24 h, mean of 3 independent experiments
How it was run: as §1

[4] = target: PIM-1 (Homo sapiens, UniProt P11309); test: PIM-1 kinase assay; type: biochemical
PIM-1, sequence (P11309 whole entry): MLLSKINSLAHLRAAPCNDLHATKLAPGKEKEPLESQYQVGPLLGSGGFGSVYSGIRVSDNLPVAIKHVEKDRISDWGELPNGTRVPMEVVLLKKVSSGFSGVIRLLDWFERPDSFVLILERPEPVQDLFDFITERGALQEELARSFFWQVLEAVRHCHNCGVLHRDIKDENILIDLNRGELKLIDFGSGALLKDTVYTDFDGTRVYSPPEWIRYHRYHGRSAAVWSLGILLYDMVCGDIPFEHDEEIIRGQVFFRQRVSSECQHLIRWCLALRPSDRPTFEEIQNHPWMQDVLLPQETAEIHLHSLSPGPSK

[5] = target: PIM-2 (Homo sapiens, UniProt Q9P1W9); test: PIM-2 kinase assay; type: biochemical
PIM-2, sequence (Q9P1W9 whole entry): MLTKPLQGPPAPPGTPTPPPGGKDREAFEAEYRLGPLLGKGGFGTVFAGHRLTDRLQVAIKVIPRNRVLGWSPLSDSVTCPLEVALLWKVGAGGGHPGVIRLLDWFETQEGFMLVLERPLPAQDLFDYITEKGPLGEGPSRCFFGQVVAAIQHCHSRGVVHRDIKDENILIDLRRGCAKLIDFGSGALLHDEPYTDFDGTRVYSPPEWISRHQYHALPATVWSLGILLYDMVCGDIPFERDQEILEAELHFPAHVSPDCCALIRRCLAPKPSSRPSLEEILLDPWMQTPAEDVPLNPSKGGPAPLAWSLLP
How it was run: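 Luminescent ADP-Glo readout of ADP formed. Enzyme, substrate, ATP and inhibitor were diluted in kinase buffer, with 5% DMSO as vehicle. The kinase reaction ran 60 min at room temperature. ADP-Glo Reagent was then added for 40 min, followed by Kinase Detection Reagent for 30 min, both at room temperature, before luminescence was recorded.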

[6] = target: PIM-3 (Homo sapiens, UniProt Q86V86); test: PIM-3 kinase assay; type: biochemical
How it was run: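 Radiometric filter assay. Active PIM-3 was mixed with substrate (1 mg mL−1 stock) and started with [33P]-ATP cocktail (250 μM ATP stock), then held 15 min at 30 °C. Aliquots were spotted onto P81 phosphocellulose, washed three times for about 10 min each in 1% phosphoric acid, and scintillation-counted. A no-substrate blank was subtracted. Kinase specific activity came from corrected cpm, ATP specific activity, time and enzyme amount.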

[7] = target: PIM-1 kinase; settings: read-out: IC50 against PIM-1 kinase enzyme; cited from earlier work

Row | Compound | IC50 [1] | IC50 [5] | IC50 [6] | also measured
1 | COc1ccc(/C=C/C(=O)CC2(O)C(=O)Nc3cc(Br)ccc32)cc1 (centres unmarked) [Compound 4, (E)-6-bromo-3-hydroxy-3-(4-(4-methoxyphenyl)-2-oxobut-3-enyl) indolin-2-one] | > 100000 nM | – | – | –
2 | COc1ccc(/C=C/C(=O)/C=C2/C(=O)Nc3cc(Br)ccc32)cc1 [Compound 5, (E)-6-bromo-3-((E)-4-(4-methoxyphenyl)-2-oxobut-3-enylidene)indolin-2 one] | > 100000 nM | – | – | IC50 [2]: 1400 nM; IC50 [3]: 1700 nM
3 | COc1ccc(/C=C/C(/C=C2/C(=O)Nc3cc(Br)ccc32)=N\O)cc1 [Compound 6, (E)-6-bromo-3-((2E,3E)-2-(hydroxyimino)-4-(4-methoxyphenyl)but-3-enylidene)indolin-2-one] | > 100000 nM | 220 ± 10 nM | 360 ± 12 nM | IC50 [4]: 470 ± 13 nM
4 | Nc1nccc(-c2c[nH]c3ccc(Br)cc23)n1 [Meridianin C, 4-(5-bromo-1H-indol-3-yl)pyrimidin-2-amine] | – | – | – | IC50 [7]: 1440 nM
5 | O=c1c(O)c(-c2ccc(O)c(O)c2)oc2cc(O)cc(O)c12 [Querecitin, quercetin, reference compound] | – | 640 ± 10 nM | 830 ± 13 nM | –

— paper PMC9049778 (RSC Advances, 2020)
